Source: ChEMBL document CHEMBL3813596, “Conformational Constraint of the Glycerol Moiety of Lysophosphatidylserine Affords Compounds with Receptor Subtype Selectivity” (J Med Chem, 2016)
Active and inactive are the calls of the source. The calls are words filed in the database; no cut-off is given here.

How the values were obtained:
[1] = target: Probable G-protein coupled receptor 34 (Mus musculus, UniProt Q9R1K6); experiment: (§1) Agonist activity at mouse GPR34 expressed in HEK293A cells cotransfected with chimeric Galphaq/il after 1.5 hrs by alkaline phosphatase tagged-TGFalpha shedding assay; format: cell-based, HEK293-A
[2] = target: Probable G-protein coupled receptor 34 (Mus musculus) (UniProt Q9R1K6); experiment: as §1; format: cell-based; conditions: HEK293-A
[3] = target: Putative P2Y purinoceptor 10 (Mus musculus) (UniProt Q8BFU7); experiment: (§2) Agonist activity at mouse P2Y10 receptor expressed in HEK293A cells after 1.5 hrs by alkaline phosphatase tagged-TGFalpha shedding assay; format: cell-based; conditions: HEK293-A
Procedure, shortened: (§3)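 Transient transfection of HEK293 cells with AP-TGFα plus the mouse receptor. For GPR34, HEK293A cells also got a chimeric Gαq/i1 subunit; P2Y10 was run in HEK293A and GPR174 in HEK293FT. Cells were seeded 24 h post-transfection in 5 mM HEPES (pH 7.4) HBSS onto serial 3.2-fold compound dilutions (top final 32 μM or lower, limited by mock-cell signal). Ki16425 was present, and incubation ran 1.5 h.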

[4] = target: Putative P2Y purinoceptor 10 (Mus musculus, UniProt Q8BFU7); experiment: as §2; format: cell-based, HEK293-A; procedure, shortened: as §3
[5] = target: Putative P2Y purinoceptor 10 (Mus musculus) (UniProt Q8BFU7); experiment: Intrinsic activity at mouse P2Y10 receptor expressed in HEK293A cells after 1.5 hrs by alkaline phosphatase tagged-TGFalpha shedding assay relative to diF-C3-ph-o-O-C11; format: cell-based; conditions: HEK293-A
Procedure, shortened: (§4)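 It is a dimensionless estimate of agonist activity. The GPR34 assay used HEK293A cells with chimeric Gαq/i1 and a 1.5 h incubation; the P2Y10 assay used HEK293A cells.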

[6] = target: Probable G-protein coupled receptor 174 (Mus musculus) (UniProt Q3U507); experiment: Agonist activity at mouse GPR174 expressed in HEK293FT cells after 1.5 hrs by alkaline phosphatase tagged-TGFalpha shedding assay; format: cell-based; procedure, shortened: as §3
[7] = target: Probable G-protein coupled receptor 34 (Mus musculus) (UniProt Q9R1K6); experiment: Intrinsic activity at mouse GPR34 expressed in HEK293A cells cotransfected with chimeric Galphaq/il after 1.5 hrs by alkaline phosphatase tagged-TGFalpha shedding assay relative to O-(Hydroxy(((2R,3R)-2-(((3-(2-((3-phenoxybenzyl)oxy)phenyl)-propanoyl)oxy)methyl)tetrahydro-2H-pyran-3-yl)oxy)phosphoryl)-L-serine; format: cell-based; conditions: HEK293-A; procedure, shortened: as §4
[8] = target: Putative P2Y purinoceptor 10 (Mus musculus) (UniProt Q8BFU7); experiment: Agonist activity at mouse P2Y10 receptor expressed in rat McA-RH7777 cells assessed as induction of actin stress fiber formation at 100 nM after 30 mins by Alexa fluor 594-labelled phalloidin/DAPI staining based fluorescence microscopy; format: cell-based
Procedure, shortened: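 McA-RH7777 rat hepatoma cells stably expressing mouse P2Y10, or mock-infected, seeded on collagen I at 2.5 × 10^4 cells/well, grown 24 h in 10% FBS DMEM. Serum-starved 1 h in 0.01% BSA DMEM, stimulated 30 min. Fixed in 4% paraformaldehyde, Triton X-100 permeabilised, stained 1 h with Alexa 594-phalloidin (1.5 μg/mL) and DAPI (1 μg/mL). Scored by fluorescence imaging.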

Chain of Probable G-protein coupled receptor 34 (Mus musculus) (Q9R1K6 whole entry): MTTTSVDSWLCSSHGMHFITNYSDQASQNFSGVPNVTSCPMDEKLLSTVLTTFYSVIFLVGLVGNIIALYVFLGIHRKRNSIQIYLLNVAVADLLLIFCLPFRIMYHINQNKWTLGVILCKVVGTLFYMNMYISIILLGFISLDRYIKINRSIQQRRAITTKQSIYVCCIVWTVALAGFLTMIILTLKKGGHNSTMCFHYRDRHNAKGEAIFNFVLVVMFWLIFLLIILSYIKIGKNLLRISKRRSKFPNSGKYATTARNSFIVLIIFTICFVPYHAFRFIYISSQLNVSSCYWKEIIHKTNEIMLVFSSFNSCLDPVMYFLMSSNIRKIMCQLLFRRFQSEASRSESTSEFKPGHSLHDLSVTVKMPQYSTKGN
Chain of Probable G-protein coupled receptor 34 (Q9R1K6 whole entry): as above
Chain of Probable G-protein coupled receptor 174 (Mus musculus) (Q3U507 whole entry): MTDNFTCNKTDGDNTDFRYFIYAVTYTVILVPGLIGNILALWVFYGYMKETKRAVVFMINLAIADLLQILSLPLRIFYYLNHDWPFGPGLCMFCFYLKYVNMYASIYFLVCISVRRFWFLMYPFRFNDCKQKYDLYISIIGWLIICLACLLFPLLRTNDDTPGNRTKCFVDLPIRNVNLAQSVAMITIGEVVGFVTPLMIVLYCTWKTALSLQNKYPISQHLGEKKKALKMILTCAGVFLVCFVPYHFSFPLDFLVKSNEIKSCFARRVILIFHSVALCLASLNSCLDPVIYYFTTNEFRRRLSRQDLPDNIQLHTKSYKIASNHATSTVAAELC
Chain of Putative P2Y purinoceptor 10 (Q8BFU7 whole entry): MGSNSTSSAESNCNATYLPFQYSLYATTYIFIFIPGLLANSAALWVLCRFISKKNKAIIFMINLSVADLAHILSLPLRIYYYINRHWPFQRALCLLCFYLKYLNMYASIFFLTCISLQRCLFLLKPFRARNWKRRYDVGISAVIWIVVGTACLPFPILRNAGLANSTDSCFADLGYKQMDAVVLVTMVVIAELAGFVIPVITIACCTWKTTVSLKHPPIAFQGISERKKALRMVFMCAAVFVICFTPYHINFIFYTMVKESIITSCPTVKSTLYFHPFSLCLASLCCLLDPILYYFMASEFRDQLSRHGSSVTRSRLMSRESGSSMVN
Chain of Putative P2Y purinoceptor 10 (Mus musculus) (Q8BFU7 whole entry): as above

Compound	EC50 ([1]; read-out: EC50)	Emax [2]	Emax [3]	EC50 ([4]; read-out: EC50)	Intrinsic activity [5]	Activity [6]	Intrinsic activity [7]	EC50 ([1]; hek293-a)	EC50 ([4]; hek293-a)	pEC50 [2]	Activity [8]
CCCCCCCCCCCOc1ccccc1CCC(=O)OCc1ccc(OP(=O)(O)OC[C@H](N)C(=O)O)cc1			inactive	> 1 µM	inactive			Not Active			inactive
CCCCCCCC/C=C\CCCCCCCC(=O)O[C@H]1CCCO[C@@H]1COP(=O)(O)OC[C@H](N)C(=O)O						inactive		Not Active	Not Active		
CCCCCCCCCCCOc1ccccc1CCC(=O)OCc1ccccc1OP(=O)(O)OC[C@H](N)C(=O)O	0.7 µM	5.9%	5.8%	0.045 µM	0.02		0.2				Active
CCCCCCCC/C=C\CCCCCCCC(=O)OC[C@@H](O)COP(=O)(O)OC[C@H](N)C(=O)O		9.5%	12.5%	0.025 µM	0.073		0.33				Active
CCCCCCCC/C=C\CCCCCCCC(=O)OC[C@@H]1OCCC[C@@H]1OP(=O)(O)OC[C@@H](N)C(=O)O (single isomer, unassigned)	0.21 µM	11.1%				inactive	0.53		Not Active		
N[C@@H](COP(=O)(O)O[C@H]1CCCO[C@@H]1COC(=O)CCc1ccccc1OCc1cccc(Oc2ccccc2)c1)C(=O)O	0.34 µM	9.8%	inactive	> 1 µM	inactive	inactive	0.24				
N[C@@H](COP(=O)(O)O[C@@H]1CCCO[C@@H]1COC(=O)CCc1ccc(OCc2cccc(Oc3ccccc3)c2)cc1)C(=O)O			inactive	> 1 µM	inactive			Not Active			
CCCCCCCC/C=C\CCCCCCCC(=O)OC[C@@H]1OCC=C[C@@H]1OP(=O)(O)OC[C@@H](N)C(=O)O (single isomer, unassigned)	> 1 µM	inactive	inactive	> 1 µM	inactive		inactive				
N[C@@H](COP(=O)(O)OC[C@H]1OCCC[C@@H]1OC(=O)CCc1ccccc1OCc1cccc(Oc2ccccc2)c1)C(=O)O	> 1 µM	inactive	inactive	> 1 µM	inactive	inactive	inactive				
N[C@@H](COP(=O)(O)OC[C@H]1OCCC[C@H]1OC(=O)CCc1cccc(OCc2cccc(Oc3ccccc3)c2)c1)C(=O)O			inactive	> 1 µM	inactive			Not Active			
CCCCCCCC/C=C\CCCCCCCC(=O)O[C@@H]1C=CCO[C@@H]1COP(=O)(O)OC[C@H](N)C(=O)O	0.56 µM		inactive	> 1 µM	inactive						
N[C@@H](COP(=O)(O)OC[C@H]1OCCC[C@H]1OC(=O)CCc1ccc(OCc2cccc(Oc3ccccc3)c2)cc1)C(=O)O	> 1 µM	inactive	inactive	> 1 µM	inactive		inactive				
CCCCCCCCCCCOc1ccccc1CCC(=O)O[C@H]1C=CCO[C@@H]1COP(=O)(O)OCC(N)C(=O)O (single isomer, unassigned)		inactive	inactive	> 1 µM	inactive		inactive	Not Active		inactive	
CCCCCCCCCCCOc1ccccc1CCC(=O)O[C@@H]1C=CCO[C@@H]1COP(=O)(O)OCC(N)C(=O)O (single isomer, unassigned)	> 1 µM	inactive	inactive	> 1 µM	inactive		inactive				
CCCCCCCCCCCOc1ccccc1CCC(=O)OCc1cccc(OP(=O)(O)OC[C@H](N)C(=O)O)c1			10.8%	0.0067 µM	0.23			Not Active			Active
CCCCCCCCCCCOc1ccccc1CCC(=O)O[C@@H]1CCCO[C@@H]1COP(=O)(O)OCC(N)C(=O)O (single isomer, unassigned)	> 1 µM	inactive	inactive	> 1 µM	inactive	inactive	inactive				

Second part, led by results:

EC50 ([1]; read-out: EC50)	Emax [2]	Emax [3]	EC50 ([4]; read-out: EC50)	Intrinsic activity [5]	Activity [6]	Intrinsic activity [7]	EC50 ([1]; hek293-a)	EC50 ([4]; hek293-a)	pEC50 [2]	Compound	Activity [8]
0.64 µM	5.3%	7.5%	0.61 µM	0.002	inactive	0.082				CCCCCCCCCCCOc1ccccc1CCC(=O)OC[C@H]1OCCC[C@@H]1OP(=O)(O)OC[C@H](N)C(=O)O	
		7.6%	0.017 µM	0.071			Not Active			CCCCCCCCCCCOc1ccccc1CCC(=O)OC[C@H]1OCC=C[C@@H]1OP(=O)(O)OC[C@H](N)C(=O)O	Active
		inactive	> 1 µM	inactive			Not Active			CCCCCCCC/C=C\CCCCCCCC(=O)O[C@H]1C=CCO[C@@H]1COP(=O)(O)OC[C@H](N)C(=O)O	
0.18 µM	16.5%	inactive	> 1 µM	inactive		0.86				N[C@@H](COP(=O)(O)OC[C@H]1OCC=C[C@H]1OC(=O)CCc1ccccc1OCc1cccc(Oc2ccccc2)c1)C(=O)O	
> 1 µM			> 1 µM		inactive					CCCCCCCC/C=C\CCCCCCCC(=O)O[C@@H]1CCCO[C@@H]1COP(=O)(O)OC[C@H](N)C(=O)O	
> 1 µM	inactive	inactive	> 1 µM	inactive		inactive				N[C@@H](COP(=O)(O)OC[C@H]1OCC=C[C@@H]1OC(=O)CCc1ccccc1OCc1cccc(Oc2ccccc2)c1)C(=O)O	
0.6 µM	12.4%	inactive	> 1 µM	inactive		0.2				N[C@@H](COP(=O)(O)O[C@@H]1C=CCO[C@@H]1COC(=O)CCc1ccccc1OCc1cccc(Oc2ccccc2)c1)C(=O)O	
> 1 µM	inactive	inactive	> 1 µM	inactive		inactive				N[C@@H](COP(=O)(O)O[C@@H]1CCCO[C@@H]1COC(=O)CCc1cccc(OCc2cccc(Oc3ccccc3)c2)c1)C(=O)O	
0.51 µM		12.4%	0.042 µM	0.05						CCCCCCCCCCCOc1ccccc1CCC(=O)OC[C@H]1OCC=C[C@H]1OP(=O)(O)OC[C@H](N)C(=O)O	Active
0.46 µM	11.7%	11.5%	0.33 µM	0.0053		0.25				N[C@@H](COP(=O)(O)O[C@H]1C=CCO[C@@H]1COC(=O)CCc1ccccc1OCc1cccc(Oc2ccccc2)c1)C(=O)O	
0.1 µM	8.7%		0.45 µM		inactive	1.03				CCCCCCCC/C=C\CCCCCCCC(=O)OC[C@@H]1OCCC[C@H]1OP(=O)(O)OC[C@@H](N)C(=O)O (single isomer, unassigned)	
> 1 µM	inactive	11.5%	0.45 µM	0.004		inactive				CCCCCCCC/C=C\CCCCCCCC(=O)OC[C@@H]1OCC=C[C@H]1OP(=O)(O)OC[C@@H](N)C(=O)O (single isomer, unassigned)	
0.11 µM	5.2%	10.6%	0.47 µM	0.0038	inactive	0.41				CCCCCCCCCCCOc1ccccc1CCC(=O)OC[C@H]1OCCC[C@H]1OP(=O)(O)OC[C@H](N)C(=O)O	
	< 3%	7.2%	0.29 µM	0.0098	inactive	inactive	Not Active		inactive	CCCCCCCCCCCOc1ccccc1CCC(=O)O[C@H]1CCCO[C@@H]1COP(=O)(O)OCC(N)C(=O)O (single isomer, unassigned)	
